In article PMC4733660 (Organic & biomolecular chemistry, 2010):
Like-named read-outs stand apart in the source and are kept apart here.

What was measured:
Type in all cases: biochemical
PHD2 = PHD2 (Homo sapiens, UniProt Q9GZT9); assay: PHD2 fluorescence-based; settings: for PHD2 Residual Activity (%): HTRF-based assay, enzyme concentration 20 nM, 400 μM compound concentration; for PHD2 inhibition (in words): 400 μM inhibitor concentration
JMJD2E = target: T1, JMJD2E (Homo sapiens, UniProt B2RXH2); assay: FDH-coupled spectrophotometric turnover assay of JMJD2E; settings: for JMJD2E Residual Activity (%): enzyme concentration 400 nM, 200 μM compound concentration
T1 sequence (B2RXH2 1-506): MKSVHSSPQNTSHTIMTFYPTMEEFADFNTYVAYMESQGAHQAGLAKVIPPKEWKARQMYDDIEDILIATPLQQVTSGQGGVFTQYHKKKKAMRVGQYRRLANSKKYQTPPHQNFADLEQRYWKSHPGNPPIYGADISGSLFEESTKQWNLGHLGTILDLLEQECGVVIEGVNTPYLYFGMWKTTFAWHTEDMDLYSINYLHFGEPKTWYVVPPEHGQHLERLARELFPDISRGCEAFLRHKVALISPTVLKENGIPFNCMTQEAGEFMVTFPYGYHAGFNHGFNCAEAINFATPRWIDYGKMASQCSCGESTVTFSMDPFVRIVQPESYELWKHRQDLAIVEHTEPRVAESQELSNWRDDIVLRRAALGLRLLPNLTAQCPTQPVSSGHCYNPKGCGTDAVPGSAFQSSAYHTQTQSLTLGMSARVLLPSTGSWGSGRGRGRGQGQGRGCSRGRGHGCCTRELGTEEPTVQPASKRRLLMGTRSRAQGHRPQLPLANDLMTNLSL

[1] = target: T2, formaldehyde dehydrogenase (FDH) (Pseudomonas putida, UniProt P46154); assay: FDH counterscreen, spectrophotometric assay; settings: enzyme concentration 50 μM, 200 μM compound concentration
T2 sequence (P46154 1-399): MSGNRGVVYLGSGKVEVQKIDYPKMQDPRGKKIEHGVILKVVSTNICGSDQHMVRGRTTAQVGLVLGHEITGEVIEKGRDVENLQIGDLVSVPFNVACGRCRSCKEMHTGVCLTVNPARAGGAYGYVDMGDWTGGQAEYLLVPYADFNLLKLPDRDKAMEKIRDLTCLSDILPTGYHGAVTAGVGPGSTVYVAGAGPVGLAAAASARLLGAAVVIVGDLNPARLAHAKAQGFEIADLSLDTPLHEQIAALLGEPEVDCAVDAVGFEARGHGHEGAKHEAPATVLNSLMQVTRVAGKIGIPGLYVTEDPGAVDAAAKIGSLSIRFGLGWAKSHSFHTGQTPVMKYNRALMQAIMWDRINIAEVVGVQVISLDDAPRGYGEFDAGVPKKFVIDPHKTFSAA
Method in brief: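 Counterscreen run on the coupling enzyme alone to exclude false JMJD2E hits from FDH inhibition. FDH turnover of formaldehyde with NAD+ followed spectrophotometrically. Enzyme 50 μM; test compound at 200 μM; activity expressed as residual % of uninhibited FDH.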

Chain of PHD2 (Q9GZT9 whole entry): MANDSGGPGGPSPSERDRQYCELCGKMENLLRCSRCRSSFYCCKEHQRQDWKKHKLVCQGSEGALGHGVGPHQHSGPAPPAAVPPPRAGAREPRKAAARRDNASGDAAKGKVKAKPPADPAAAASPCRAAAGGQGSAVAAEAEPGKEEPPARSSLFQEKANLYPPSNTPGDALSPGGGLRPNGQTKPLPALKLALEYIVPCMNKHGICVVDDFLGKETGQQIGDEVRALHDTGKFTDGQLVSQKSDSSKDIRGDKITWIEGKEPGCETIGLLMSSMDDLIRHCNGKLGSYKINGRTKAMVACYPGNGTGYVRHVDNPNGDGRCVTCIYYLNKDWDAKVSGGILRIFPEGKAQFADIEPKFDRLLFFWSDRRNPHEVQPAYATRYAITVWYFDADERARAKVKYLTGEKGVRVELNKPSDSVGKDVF

PHD2 Residual Activity (%) (PHD2) | JMJD2E Residual Activity (%) (JMJD2E; FDH-coupled assay) | FDH Residual Activity (%) [1] | IC50 (JMJD2E) | JMJD2E inhibition (in words) (JMJD2E; FDH-coupled assay) | PHD2 inhibition (in words) (PHD2) | IC50 (JMJD2E; read-out: JMJD2E IC50, FDH-coupled assay) | Structure (SMILES)
100% | 84% | 100% | – | – | – | – | O=C(O)c1ccnc(C(=O)O)c1-c1ccccc1 [Compound 34, 3-Phenylpyridine-2,4-dicarboxylic acid]
85% | 25% | 87% | 66 µM | some recovery of inhibitory potency | – | – | O=C(O)c1ccnc(C(=O)O)c1/C=C/c1ccccc1 [Compound 35, (E)-3-Styrylpyridine-2,4-dicarboxylic acid]
23% | – | – | – | highly active | – | ~0.1 µM | Nc1c(C(=O)O)ccnc1C(=O)O [Compound 50, 3-amino-2,4-PDCA]

More lines, now with the values behind:

Structure (SMILES) | PHD2 Residual Activity (%) (PHD2) | JMJD2E Residual Activity (%) (JMJD2E; FDH-coupled assay) | FDH Residual Activity (%) [1] | IC50 (JMJD2E) | JMJD2E inhibition (in words) (JMJD2E; FDH-coupled assay) | PHD2 inhibition (in words) (PHD2) | IC50 (JMJD2E; read-out: JMJD2E IC50, FDH-coupled assay)
O=C(O)c1ccnc(C(=O)O)c1 [Compound 5, 2,4-pyridine dicarboxylic acid, reference compound] | 22% | 0% | 100% | – | – | – | –
O=C(O)c1ccnc(C(=O)O)c1Oc1ccccc1 [Compound 36, 3-Phenoxypyridine-2,4-dicarboxylic acid] | 88% | 48% | 91% | – | inactive | inactive | –
O=C(O)c1ccnc(C(=O)O)c1Nc1ccccc1 [Compound 37, 3-(Phenylamino)pyridine-2,4-dicarboxylic acid] | 100% | 0% | 83% | – | potent | do not inhibit PHD2 | –
